The values that follow come from ChEMBL document CHEMBL1275392, “Assessment of chemoselective neoglycosylation methods using chlorambucil as a model” (2010).

Usually GI50 stands for the concentration giving 50% growth inhibition. The low end stands for more potent growth inhibition, the high end for less potent growth inhibition.

A short description of assay [1]: Growth inhibition of human p53 deficient H1299 cells after 7 days by celltiter-glo assay. To be noted: NCI-H1299, 168 h. Format: functional. An outline of the steps: (§1)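 Cells seeded at 500 per well in 384-well plates. Compounds came from 30 mM DMSO stocks, serially diluted and tested in quadruplicate. Incubation was 7 d at 37 °C under 5% CO2. Calcein AM (10 μM) and EthD-1 were added, followed by a fluorescence read. CellTiter-Glo lysis was then done for 10 min at room temperature, with a luminescence read. GI50 came from curve fitting.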

The test system of assay [2] is A549. The experiment in a line: Growth inhibition of human A549 cells expressing p53 after 7 days by celltiter-glo assay. Format: functional. The following applies: A549, 168 h. Background: Cellular ATP, detected with luciferase, serves as a proxy for viable cell number.
Assay [3] relates to DU-145. The experiment in a line: Growth inhibition of human DU145 cells after 7 days by celltiter-glo assay. The following applies: DU-145, 168 h. The format is functional.
For assay [4], the system named is NCI-H460. The assay is described as follows: Growth inhibition of human NCI-H460 cells after 7 days by celltiter-glo assay. The format is functional. To be noted: NCI-H460, 168 h.
The nature of assay [5]: Growth inhibition of human p53 deficient Hep3B cells after 7 days by celltiter-glo assay. To be noted: 168 h. Format: functional, Hep 3B2. In short, it runs like this:
as §1

Assay [6] deals with SF-268. The assay is described as follows: Growth inhibition of human SF268 cells after 7 days by celltiter-glo assay. The format is functional. The following applies: SF-268, 168 h.
Assay [7] has as its system MCF7. The experiment in a line: Growth inhibition of human MCF7 cells after 7 days by celltiter-glo assay. To be noted: MCF7, 168 h. The format is functional.
Assay [8] has as its system HT-29. The assay is described as follows: Growth inhibition of human HT-29 cells after 7 days by celltiter-glo assay. Format: functional. To be noted: HT-29, 168 h.
In assay [9] the test system is SK-OV-3. The experiment in a line: Growth inhibition of human SKOV3 cells after 7 days by celltiter-glo assay. The format is functional. The following applies: SK-OV-3, 168 h.
Assay [10] concerns HCT-15. The assay is described as follows: Growth inhibition of human HCT15 cells after 7 days by celltiter-glo assay. Format: functional. The following applies: HCT-15, 168 h.

For the compound `CON(CCCc1ccc(N(CCCl)CCCl)cc1)C1C[C@H](O)[C@H](O)CO1` (stereo not given in full), the GI50 was 3.7 µM in [1]; 2.6 µM in assay [2]; 4 µM in assay [3]; 5.8 µM in assay [4]; 2.6 µM in assay [5]; 2.1 µM in assay [6]. The GI50 worked out at 0.96 µM in assay [7], 2.6 µM in assay [8], 2 µM in [9] and 2.3 µM in [10].

Turning to `C=CCOC(=O)NC[C@H]1O[C@@H](N(CCCc2ccc(N(CCCl)CCCl)cc2)OC)[C@H](O)[C@@H](O)[C@@H]1O`, the GI50 in [1] was determined as 2.1 µM; in assay [2], 4.5 µM; in assay [3] it was 6.2 µM; in assay [4], 11 µM; in assay [5], 4.6 µM; in assay [6], 3.1 µM. Moreover, the GI50 in assay [7] is 7.4 µM; in [8], 2.8 µM; in assay [9], 2.9 µM; in [10], 2.1 µM.

On to `CON(CCCc1ccc(N(CCCl)CCCl)cc1)C1OC[C@H](O)[C@H](O)[C@H]1O` (stereo not given in full), for which the GI50 in assay [1] is 0.84 µM; in assay [2] it was 2.3 µM; in assay [3], 3.6 µM; in assay [4], 6.1 µM; in assay [5], 1.9 µM; in assay [6], 1.9 µM. Besides, the GI50 in assay [7] worked out at 5.4 µM; in assay [8], 1.9 µM; in [9], 2.2 µM; in [10], 1 µM.

Regarding `CON(CCCc1ccc(N(CCCl)CCCl)cc1)[C@@H]1O[C@H](C(=O)O)[C@@H](O)[C@H](O)[C@H]1O`, the GI50 came to 0.99 µM in assay [1]; 5.5 µM in assay [2]; 3.9 µM in assay [3]; 9.1 µM in assay [4]; 4.9 µM in assay [5]; 1.6 µM in [6]. Moreover, the 50% growth inhibitory concentration (GI50) in [7] was 6 µM; in assay [8] it was 3.2 µM; in [9], 3.1 µM; in assay [10], 1.03 µM.

Take `CON(CCCc1ccc(N(CCCl)CCCl)cc1)C1OC[C@H](O)[C@H]1O` (stereo not given in full): the GI50 was determined as 0.72 µM in [1]; 2 µM in [2]; 2.1 µM in assay [3]; 1.9 µM in [4]; 1.4 µM in assay [5]; 1.3 µM in assay [6]. The concentration for 50% growth inhibition (GI50) in assay [7] amounted to 0.87 µM; in assay [8] it was 1.2 µM; in [9], 2.1 µM; in [10], 0.82 µM.

For `CON(CCCc1ccc(N(CCCl)CCCl)cc1)C1O[C@H](C(=O)O)[C@H](O)[C@H](O)[C@H]1NC(C)=O` (stereo not given in full), the GI50 in assay [1] stood at 3.8 µM; in assay [2], 22 µM; in assay [3] it was 16.7 µM; in [4] it was 42 µM; in [5] it was 11.8 µM; in assay [6], 4.2 µM. Besides, the GI50 in assay [7] was determined as 4.4 µM; in [8] it was 12 µM; in [9], 11 µM; in assay [10] it was 19.1 µM.

Take `CON(CCCc1ccc(N(CCCl)CCCl)cc1)[C@@H]1O[C@H](CO)[C@@H](O)[C@H](O)[C@H]1O`: the GI50 in [1] amounted to 1.4 µM; in assay [2] it was 4.5 µM; in assay [3] it was 5.5 µM; in [4], 12.3 µM; in [5], 3.4 µM; in assay [6], 1.8 µM. Moreover, the GI50 was found to be 1.5 µM in assay [7], 2.9 µM in [8], 3 µM in assay [9] and 2.8 µM in assay [10].

As for `O=C(CCCc1ccc(N(CCCl)CCCl)cc1)NN[C@@H]1O[C@H]2[C@H](OC(=O)[C@H]2O)[C@H]1O`, the GI50 was found to be 12.9 µM in [1]; 31 µM in assay [2]; 23 µM in assay [3]; 43 µM in assay [4]; 17.7 µM in assay [5]; 8.9 µM in assay [6]. Moreover, the GI50 in [7] is 9.9 µM; in [8], 30 µM; in assay [9], 37 µM; in assay [10], greater than 100 µM.

On to `CON(CCCc1ccc(N(CCCl)CCCl)cc1)C1O[C@H](C(=O)O)[C@H](O)[C@H](O)[C@H]1O` (stereo not given in full), for which the concentration for 50% growth inhibition (GI50) in assay [1] stood at 4.9 µM; in [2], 17.1 µM; in assay [3] it was 16.3 µM; in assay [4], 34 µM; in assay [5] it was 14.7 µM; in assay [6], 8.9 µM. Besides, the GI50 turned out to be 4.5 µM in assay [7], 14.9 µM in assay [8], 12.8 µM in assay [9] and 8.1 µM in [10].

Regarding `C[C@H]1OC(N(O)CCCc2ccc(N(CCCl)CCCl)cc2)[C@H](O)[C@@H](O)[C@H]1O` (stereo not given in full), the GI50 is 2.6 µM in assay [1]; 6.4 µM in assay [2]; 5.7 µM in assay [3]; 4.9 µM in assay [4]; 3.6 µM in [5]; 1.4 µM in assay [6]. Moreover, the GI50 in [7] was 2.7 µM; in assay [8], 4.6 µM; in assay [9], 4.7 µM; in assay [10], 3.8 µM.

Turning to `CON(CCCc1ccc(N(CCCl)CCCl)cc1)[C@@H]1OC[C@@H](O)[C@H]1O`, the GI50 worked out at 1.1 µM in assay [1]; 3.1 µM in [2]; 5 µM in [3]; 7.8 µM in [4]; 4.1 µM in assay [5]; 2.4 µM in assay [6]. The GI50 in [7] worked out at 8 µM; in assay [8], 1.6 µM; in [9], 2.6 µM; in assay [10], 0.77 µM.

Consider `CON(CCCc1ccc(N(CCCl)CCCl)cc1)[C@@H]1O[C@H](C)[C@@H](O)[C@H](O)[C@H]1O`, for which the concentration for 50% growth inhibition (GI50) is 1.8 µM in [1]; 4.6 µM in assay [2]; 4.9 µM in [3]; 8.5 µM in assay [4]; 4.4 µM in assay [5]; 2.9 µM in assay [6]. Further, the GI50 in [7] was found to be 5.8 µM; in [8], 2.2 µM; in assay [9], 2.9 µM; in assay [10] it was 1.1 µM.

`O=C(CCCc1ccc(N(CCCl)CCCl)cc1)N/N=C/[C@@H](O)[C@H](O)CO`: the GI50 in assay [1] is 2.6 µM; in [2], 7.5 µM; in [3], 9.5 µM; in assay [4], 10.8 µM; in assay [5], 4.1 µM; in [6], 2.6 µM. Besides, the GI50 in assay [7] is 4.2 µM; in [8], 4.8 µM; in assay [9], 6.2 µM; in [10], 7.3 µM.

Regarding `CON(CCCc1ccc(N(CCCl)CCCl)cc1)[C@H]1C[C@@H](O)[C@H](O)[C@@H](CO)O1`, the GI50 in assay [1] worked out at 0.58 µM; in [2] it was 3.1 µM; in assay [3] it was 4.3 µM; in assay [4], 5.4 µM; in assay [5], 3.7 µM; in [6], 2.5 µM. Besides, the 50% growth inhibitory concentration (GI50) in [7] came out at 5.4 µM; in [8] it was 1.2 µM; in [9] it was 1.12 µM; in assay [10] it was 0.7 µM.

For `CON(CCCc1ccc(N(CCCl)CCCl)cc1)[C@H]1O[C@H](CO)[C@H](O)[C@H](O)[C@@H]1O`, the concentration for 50% growth inhibition (GI50) was determined as 3 µM in [1]; 2.6 µM in assay [2]; 3.3 µM in [3]; 5 µM in assay [4]; 2.4 µM in [5]; 1.7 µM in [6]. For the same compound, the GI50 in assay [7] amounted to 1.5 µM; in assay [8], 1.8 µM; in [9], 2 µM; in [10], 2.2 µM.
